From ChEMBL document CHEMBL1649496, “Piperaquine pharmacodynamics and parasite viability in a murine malaria model” (Antimicrob Agents Chemother, 2009) come the findings set out here.

Data set [1] deals with Plasmodium berghei. Briefly: Antiplasmodial activity against Plasmodium berghei ANKA infected in Swiss mouse assessed as parasitemia at 90 mg/kg, ip measured on day 40 postinfection. The format is functional. The following applies: route intraperitoneal. The method, boiled down:
(§1)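 Male Swiss mice (5–6 weeks) infected i.p. with 10^7 P. berghei ANKA-parasitized erythrocytes taken from passage BALB/c mice and diluted in citrate-phosphate-dextrose. At 64 h (3–5% parasitemia confirmed by thin film), piperaquine phosphate was given once i.p. at 90 mg/kg in 50% glycerol/30% isotonic phosphate buffer pH 7.1/20% polysorbate 80. Parasitemia was read from May-Grunwald Giemsa tail-blood smears (mean ± SD) and tracked from dosing (day 0).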

Data set [2] concerns Plasmodium berghei. Briefly: Antiplasmodial activity against Plasmodium berghei ANKA infected in Swiss mouse assessed as parasitemia at 90 mg/kg, ip measured on day 13 postinfection. It is filed as functional. The following applies: route intraperitoneal. The gist of the method: as §1
Data set [3] concerns Plasmodium berghei. The experiment in a line: Antiplasmodial activity against Plasmodium berghei ANKA infected in Swiss mouse assessed as parasitemia at 90 mg/kg, ip measured on day 60 postinfection. The format is functional. The following applies: route intraperitoneal. The gist of the method:
as §1

Data set [4] can be described thus: Plasma concentration in Swiss mouse infected with Plasmodium berghei ANKA at 90 mg/kg, ip after 40 days. The format is ADME, organism-based. Details: dose 90 mg/kg, route intraperitoneal. The gist of the method: (§2)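 Infected Swiss mice (n = 4) were dosed with 90 mg/kg piperaquine phosphate i.p. at day 0. Plasma was taken by cardiac puncture, centrifuged at 3,000 x g for 5 min and stored at –80°C. Drug was measured by a validated HPLC assay (LOQ 1.6 µg/liter, LOD 0.7 µg/liter, CV <12%). Values are mean ± SD.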

In data set [5] the test system is Plasmodium berghei. The experiment in a line: Antiplasmodial activity against Plasmodium berghei ANKA infected in Swiss mouse assessed as median survival time at 90 mg/kg, ip administered 5 days after infection. The format is functional. The following applies: route intraperitoneal. The gist of the method:
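Naive male Swiss mice (5 weeks, n = 5 per donor) inoculated i.p. with 200 µl of a 1:5 dilution of saline-washed, buffy-coat-depleted red cells from PQP-treated infected donor mice (<105 parasites). Five days later three mice per cohort received single i.p. 90 mg/kg PQP in glycerol/phosphate buffer pH 7.1/polysorbate 80; two left untreated. Parasitemia by Giemsa thin films twice daily; median survival recorded.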

Data set [6] relates to Plasmodium berghei. The experiment in a line: Antiplasmodial activity against Plasmodium berghei ANKA infected in Swiss mouse assessed as parasitemia at 90 mg/kg, ip administered 5 days after infection measured up to 25 days. The following applies: route intraperitoneal. It is filed as functional. The gist of the method:
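Donor blood from previously infected, treated mice was taken by cardiac puncture and the red cells washed three times in 0.9% NaCl. A 1:5 dilution (<10^5 parasites) was given i.p. to naive male mice (5 weeks; n = 5 per donor). Five days later, three mice per group received a single 90 mg/kg i.p. dose of piperaquine phosphate and two stayed untreated. Giemsa smears were read twice daily.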

Data set [7] can be described thus: Plasma concentration in Swiss mouse infected with Plasmodium berghei ANKA at 90 mg/kg, ip after 25 days. Also on record: dose 90 mg/kg, route intraperitoneal. It is filed as ADME, organism-based. The gist of the method: as §2
The test system of data set [8] is Plasmodium berghei. The experiment in a line: Antiplasmodial activity against Plasmodium berghei ANKA infected in Swiss mouse assessed as parasitemia at 90 mg/kg, ip measured on day 90 postinfection. It is filed as functional. The following applies: route intraperitoneal. The gist of the method: as §1
In data set [9] the test system is Plasmodium berghei. Briefly: Antiplasmodial activity against Plasmodium berghei ANKA infected in Swiss mouse assessed as parasitemia at 90 mg/kg, ip measured on day 25 postinfection. The following applies: route intraperitoneal. It is filed as functional. The gist of the method: as §1
Data set [10] in a line: Plasma concentration in Swiss mouse infected with Plasmodium berghei ANKA at 90 mg/kg, ip after 60 days. Also on record: dose 90 mg/kg, route intraperitoneal. It is filed as ADME, organism-based. The method, boiled down:
as §2

Data set [11] deals with Plasmodium berghei. Briefly: Antiplasmodial activity against Plasmodium berghei ANKA infected in Swiss mouse assessed as assessed as time required for parasite recrudescence at 90 mg/kg, ip. It is filed as functional. The following applies: route intraperitoneal.

As to `Clc1ccc2c(N3CCN(CCCN4CCN(c5ccnc6cc(Cl)ccc56)CC4)CC3)ccnc2c1.O=P(O)(O)O` [PIPERAQUINE PHOSPHATE], the Activity in the data set with Plasmodium berghei [1] is 0.1%; in the data set on Plasmodium berghei [2] it was 1.32%; in the data set with Plasmodium berghei [3] it was 0.3%; with Plasmodium berghei [6], 10%; with Plasmodium berghei [8], 0.9%; in the data set on Plasmodium berghei [9], <0.015%. In data set [4], this compound returned a concentration at 960 h of 11 ng/mL. Besides, the MST in the data set on Plasmodium berghei [5] turned out to be 19 days. This compound gave a concentration at 600 h in data set [7] of 15 ng/mL. This compound gave a concentration at 1440 h in [10] of 2 ng/mL. Besides, the Time with Plasmodium berghei [11] was found to be 7 days.
